Results taken from ChEMBL document CHEMBL4706580, “4-Amino-1,2,4-triazole-3-thione-derived Schiff bases as metallo-β-lactamase inhibitors” (Eur J Med Chem, 2020).
Calls of active or inactive are those of the source. The calls are words filed in the database; no cut-off is given here.

What was measured:
[1] = Inhibition of beta-lactamase VIM2 (unknown origin) expressed in Escherichia coli BL21(DE3) using imipenem as substrate by measuring substrate hydrolysis at 100 uM by spectrophotometric analysis
In short: (§1)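 Purified enzyme (overproduced in E. coli BL21(DE3), pET-9a; ion-exchange and gel filtration), 1-70 nM final. Reporter substrate 150 μM imipenem, read at 300 nm, 30 °C, 50 mM HEPES pH 7.5. Single-point screen at 100 or 200 μM; Ki from v0/vi vs [I] (0.5–1,000 μM final) assuming competitive inhibition, or Dixon plot. Triplicate.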

[2] = Inhibition of beta-lactamase CphA (unknown origin) expressed in Escherichia coli BL21(DE3) using imipenem as substrate by measuring substrate hydrolysis by spectrophotometric analysis
In short: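 Enzyme 0.2–0.8 nM in 15 mM cacodylate pH 6.5, no added zinc, pre-incubated 30 min at 21 °C with inhibitor (100 μM screen). Imipenem substrate added from 10 mM stock; hydrolysis at 300 nm, 30 °C. Residual activity vs three uninhibited samples; Ki (1–100 μM inhibitor) by Hanes linearization, competitive model. Triplicate.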

[3] = Inhibition of beta-lactamase VIM2 (unknown origin) expressed in Escherichia coli BL21(DE3) using imipenem as substrate by measuring substrate hydrolysis at 200 uM by spectrophotometric analysis; in short: as §1
[4] = Inhibition of beta-lactamase IMP-1 (unknown origin) expressed in Escherichia coli BL21(DE3) using imipenem as substrate by measuring substrate hydrolysis by spectrophotometric analysis; in short: as §1
[5] = Inhibition of beta-lactamase L1 (unknown origin) expressed in Escherichia coli BL21(DE3) using nitrocefin as substrate by measuring substrate hydrolysis at 100 uM preincubated for 30 mins by spectrophotometric analysis
In short: (§2)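 Enzyme 0.2–0.8 nM in 25 mM HEPES pH 7.5 with 50 μM ZnCl2 final, pre-incubated 30 min at 21 °C with inhibitor (100 μM screen). Nitrocefin 100 μM final, read at 482 nm, 30 °C. Residual activity vs three uninhibited samples; Ki (1–100 μM inhibitor) from Hanes linearization, competitive model. Triplicate.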

[6] = Inhibition of beta-lactamase VIM4 (unknown origin) expressed in Escherichia coli BL21(DE3) using imipenem as substrate by measuring substrate hydrolysis at 100 uM by spectrophotometric analysis; in short: as §1
[7] = Inhibition of beta-lactamase IMP-1 (unknown origin) expressed in Escherichia coli LZ2310 assessed as potentiation of ceftazidime antibacterial activity by measuring ceftazidime induced diameter of inhibition zone at 80 uM incubated for 18 hrs by disk diffusion method (reference value: 9 mm)
In short: (§3)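 Efflux-deficient E. coli LZ2310 (NorE, MdfA, AcrA knocked out) carrying pLB-II with the cloned MBL gene. Mueller-Hinton, CLSI disk diffusion; antibiotic disks (30 µg cefoxitin for VIM-2, 10 µg ampicillin for VIM-4, 30 µg ceftazidime for NDM-1/IMP-1) loaded with inhibitor in DMSO (≤15 µL). Zone diameter after 18 h, 35 ± 1 °C; DMSO and 220 µg EDTA controls. Triplicate.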

[8] = Inhibition of beta-lactamase NDM1 (unknown origin) expressed in Escherichia coli BL21(DE3) using cefotaxime/nitrocefin as substrate by measuring substrate hydrolysis at 100 uM by spectrophotometric analysis
[9] = Inhibition of beta-lactamase IMP-1 (unknown origin) expressed in Escherichia coli LZ2310 assessed as potentiation of ceftazidime antibacterial activity by measuring ceftazidime induced diameter of inhibition zone at 40 uM incubated for 18 hrs by disk diffusion method (reference value: 9 mm); in short: as §3
[10] = Inhibition of beta-lactamase NDM1 (unknown origin) expressed in Escherichia coli BL21(DE3) using cefotaxime/nitrocefin as substrate by measuring substrate hydrolysis at 200 uM by spectrophotometric analysis
[11] = Inhibition of beta-lactamase NDM1 (unknown origin) expressed in Escherichia coli BL21(DE3) using cefotaxime/nitrocefin as substrate by measuring substrate hydrolysis by spectrophotometric analysis
In short: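 His-tagged enzyme from E. coli BL21(DE3) pET-15b, affinity-purified, 1-70 nM final. Reporter substrate 120 μM cefotaxime (260 nm) or 100 μM nitrocefin (482 nm), 30 °C, 50 mM HEPES pH 7.5. Inhibitor 0.5–1,000 μM final; competitive Ki from v0/vi vs [I] slope or Dixon plot. Triplicate.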

[12] = Inhibition of beta-lactamase VIM4 (unknown origin) expressed in Escherichia coli BL21(DE3) using imipenem as substrate by measuring substrate hydrolysis by spectrophotometric analysis; in short: as §1
[13] = Inhibition of beta-lactamase VIM-2 (unknown origin) expressed in Escherichia coli XL-1 assessed as potentiation of cefoxitin antibacterial activity by measuring cefoxitin induced diameter of inhibition zone at 320 uM incubated for 18 hrs by disk diffusion method (reference value: 8 mm)
In short: (§4)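 Wild-type efflux E. coli XL-1 Blue transformed with pLB-II-VIM-2. Mueller-Hinton disk diffusion per CLSI, 30 µg cefoxitin disks loaded with inhibitor dissolved in DMSO (≤15 µL). Growth-inhibition zone measured after 18 h at 35 ± 1 °C; DMSO negative and 220 µg EDTA positive controls. Triplicate.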

[14] = Inhibition of beta-lactamase NDM-1 (unknown origin) expressed in Escherichia coli LZ2310 assessed as potentiation of ceftazidime antibacterial activity by measuring ceftazidime induced diameter of inhibition zone at 320 uM incubated for 18 hrs by disk diffusion method (reference value: 15 mm); in short: as §3
[15] = Inhibition of beta-lactamase VIM-2 (unknown origin) expressed in Escherichia coli LZ2310 assessed as potentiation of cefoxitin antibacterial activity by measuring cefoxitin induced diameter of inhibition zone at 320 uM incubated for 18 hrs by disk diffusion method (reference value: 14 mm); in short: as §3
[16] = Inhibition of beta-lactamase IMP-1 (unknown origin) expressed in Escherichia coli LZ2310 assessed as potentiation of ceftazidime antibacterial activity by measuring ceftazidime induced diameter of inhibition zone at 320 uM incubated for 18 hrs by disk diffusion method (reference value: 9 mm); in short: as §3
Escherichia coli [17] = assay: Synergistic antibacterial activity against NDM-1 producing Escherichia coli assessed as MIC of ceftazidime at 32 ug/ml by broth microdilution method; format: functional; details: dose 32 µg/ml
Escherichia coli [18] = assay: Synergistic antibacterial activity against NDM-1 producing Escherichia coli assessed as MIC of imipenem at 32 ug/ml by broth microdilution method; format: functional; details: dose 32 µg/ml
Escherichia coli [19] = assay: Antibacterial activity against NDM-1 producing Escherichia coli in presence of colistin by broth microdilution method.; format: functional
[20] = Inhibition of beta-lactamase VIM2 (unknown origin) expressed in Escherichia coli BL21(DE3) using imipenem as substrate by measuring substrate hydrolysis by spectrophotometric analysis; in short: as §1
[21] = Inhibition of beta-lactamase VIM-2 (unknown origin) expressed in Escherichia coli LZ2310 assessed as potentiation of cefoxitin antibacterial activity by measuring cefoxitin induced diameter of inhibition zone at 40 uM incubated for 18 hrs by disk diffusion method (reference value: 14 mm); in short: as §3
[22] = Inhibition of beta-lactamase NDM-1 (unknown origin) expressed in Escherichia coli LZ2310 assessed as potentiation of ceftazidime antibacterial activity by measuring ceftazidime induced diameter of inhibition zone at 40 uM incubated for 18 hrs by disk diffusion method (reference value: 15 mm); in short: as §3
[23] = Inhibition of beta-lactamase L1 (unknown origin) expressed in Escherichia coli BL21(DE3) using nitrocefin as substrate by measuring substrate hydrolysis preincubated for 30 mins by spectrophotometric analysis; in short: as §2
[24] = Inhibition of beta-lactamase VIM-2 (unknown origin) expressed in Escherichia coli LZ2310 assessed as potentiation of cefoxitin antibacterial activity by measuring cefoxitin induced diameter of inhibition zone at 120 uM incubated for 18 hrs by disk diffusion method (reference value: 14 mm); in short: as §3
Escherichia coli [25] = assay: Synergistic antibacterial activity against NDM-1 producing Escherichia coli assessed ass MIC of ceftazidime/avibactam at 32 ug/ml by broth microdilution method; format: functional; details: dose 32 µg/ml
In short: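 MIC of ceftazidime-avibactam (avibactam fixed at 4 µg/mL) by CLSI broth microdilution in Mueller-Hinton broth. Used the NDM-1-producing multidrug-resistant E. coli clinical isolate SI-001M at 5 × 10⁴ CFU/well, with and without inhibitor at a fixed 32 µg/ml. No colistin added. Triplicate determinations.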

[26] = target: Hydroxyacylglutathione hydrolase (Homo sapiens); assay: Inhibition of human Glyoxalase II expressed in Escherichia coli BL21 (DE3)
Escherichia coli [27] = assay: Synergistic antibacterial activity against NDM-1 producing Escherichia coli assessed as MIC of meropenem at 32 ug/ml by broth microdilution method; format: functional; details: dose 32 µg/ml
[28] = Inhibition of beta-lactamase VIM4 (unknown origin) expressed in Escherichia coli BL21(DE3) using imipenem as substrate by measuring substrate hydrolysis at 200 uM by spectrophotometric analysis; in short: as §1
[29] = Inhibition of beta-lactamase IMP-1 (unknown origin) expressed in Escherichia coli BL21(DE3) using imipenem as substrate by measuring substrate hydrolysis at 100 uM by spectrophotometric analysis; in short: as §1
[30] = Inhibition of beta-lactamase L1 (unknown origin) expressed in Escherichia coli BL21(DE3) using nitrocefin as substrate by measuring substrate hydrolysis at 200 uM preincubated for 30 mins by spectrophotometric analysis
[31] = Inhibition of beta-lactamase IMP-1 (unknown origin) expressed in Escherichia coli BL21(DE3) using imipenem as substrate by measuring substrate hydrolysis at 200 uM by spectrophotometric analysis; in short: as §1
[32] = Inhibition of beta-lactamase VIM-2 (unknown origin) expressed in Escherichia coli XL-1 assessed as potentiation of cefoxitin antibacterial activity by measuring cefoxitin induced diameter of inhibition zone at 120 uM incubated for 18 hrs by disk diffusion method (reference value: 8 mm); in short: as §4
HUVEC = assay: Cytotoxicity in human HUVEC cells assessed as reduction in cell viability upto 100 uM incubated for 72 hrs by MTT assay; format: cell-based
[33] = Inhibition of beta-lactamase VIM-2 (unknown origin) expressed in Escherichia coli XL-1 assessed as potentiation of cefoxitin antibacterial activity by measuring cefoxitin induced diameter of inhibition zone at 240 uM incubated for 18 hrs by disk diffusion method (reference value: 8 mm); in short: as §4
HeLa = assay: Cytotoxicity in human HeLa cells assessed as cell lysis upto 250 uM incubated for 72 hrs by membrane integrity assay; format: cell-based
[34] = Inhibition of beta-lactamase VIM-2 (unknown origin) expressed in Escherichia coli LZ2310 assessed as potentiation of cefoxitin antibacterial activity by measuring cefoxitin induced diameter of inhibition zone at 240 uM incubated for 18 hrs by disk diffusion method (reference value: 14 mm); in short: as §3

Compound	inhibition [1]	inhibition [3]	inhibition [5]	inhibition [6]	inhibition zone (IZ) [7] [mm]	inhibition [8]	inhibition [10]	Ki [2] [µM]	Ki [4] [µM]	Ki [11] [µM]	Ki [12] [µM]	other results
Cc1ccccc1-c1n[nH]c(=S)n1/N=C/c1cc([N+](=O)[O-])ccc1O	inactive	inactive	61%	44%	13	inactive	inactive	3	11			inhibition zone (IZ) [9]: 9 mm
O=C(O)c1ccccc1/C=N/n1c(-c2cccc(Cl)c2)n[nH]c1=S	inactive	inactive	60%						58	7.5	2	inhibition zone (IZ) [13]: 8 mm; inhibition zone (IZ) [14]: 15 mm; inhibition zone (IZ) [15]: 14 mm; inhibition zone (IZ) [16]: 9 mm
O=C(O)c1ccccc1/C=N/n1c(Cc2ccc3ccccc3c2)n[nH]c1=S								15	34.4	1.7	5	MIC (Escherichia coli [17]): > 256 µg/mL; MIC (Escherichia coli [18]): 8 µg/mL; MIC (Escherichia coli [19]): > 256 µg/mL; Ki [20]: 2.4 µM; inhibition zone (IZ) [21]: 14 mm; inhibition zone (IZ) [9]: 9 mm; inhibition zone (IZ) [22]: 15 mm; Ki [23]: 0.5 µM; inhibition zone (IZ) [24]: 16 mm; MIC (Escherichia coli [25]): > 256 µg/mL; IC50 [26]: 30 µM; MIC (Escherichia coli [27]): 64 µg/mL
S=c1[nH]nc(Cc2ccc3ccccc3c2)n1/N=C/c1ccc(OCc2ccccc2)cc1	inactive	inactive	inactive	inactive	9	inactive	inactive					inhibition [28]: inactive; inhibition [29]: inactive; inhibition [30]: inactive; inhibition [31]: inactive
S=c1[nH]nc(-c2cc3ccccc3[nH]2)n1/N=C/c1ccc(OCc2ccccc2)cc1	inactive	inactive	inactive	inactive	9	inactive	inactive					inhibition [28]: inactive; inhibition [30]: inactive; inhibition [31]: 60%
Oc1ccc(/C=N/n2c(-c3cccc(C(F)(F)F)c3)n[nH]c2=S)c(O)c1	53%		15%						66.2	32.5	3.5	inhibition zone (IZ) [32]: 12 mm
Cc1ccccc1-c1n[nH]c(=S)n1/N=C/c1ccccc1C(=O)O								120	58	110	1.6	Activity (HUVEC): Non-Toxic; inhibition zone (IZ) [33]: 9 mm; Ki [20]: 3 µM; Ki [23]: 40 µM; Activity (HeLa): Non-Toxic; IC50 [26]: 25.8 µM; inhibition zone (IZ) [34]: 20 mm
